# Starred links: 1 amine or outer side, 2 acyl side, 3 side chain; linkers in the order of their positions; H or OH if unused. Positions of bridges follow the written chain, without caps; N, C: chain ends. Non-standard residues stand in square brackets, D forms with d. Residues, ends and D or L forms follow the SMILES beside them. *: point of attachment. pTerphenylCO(4''-OnC5H11) = CCCCCOc1ccc(-c2ccc(-c3ccc(C(=O)*)cc3)cc2)cc1; Orn(4R-OH,5R-OH) = O=C([C@H](C[C@@H](O)[C@@H](O)N[*:3])N[*:1])[*:2]; hTyr(3S-OH,4S-OH) = N[C@H](C(=O)O)[C@H](O)[C@@H](O)c1ccc(O)cc1; Pro(3S-OH,4S-Me) = C[C@H]1CN[C@H](C(=O)O)[C@H]1O; Hyp = O=C(O)[C@@H]1C[C@@H](O)CN1
# Experiments:
# Assay type in all cases: functional
# Candida dubliniensis [1] = assay: Antifungal activity against Candida dubliniensis 9453 after 24 hrs; details: Candida dubliniensis, 9453, 24 h
# Method in brief: (§1)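 CLSI M27-A3 broth microdilution. Yeast inoculum was adjusted with a hemocytometer. MIC was read at 24 h or 48 h as the lowest concentration giving 50% growth inhibition.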
# Candida dubliniensis [2] = assay: Antifungal activity against Candida dubliniensis 9453 after 48 hrs; details: Candida dubliniensis, 9453, 48 h; method in brief: as §1
# Candida dubliniensis [3] = assay: Antifungal activity against Candida dubliniensis 9456 after 24 hrs; details: Candida dubliniensis, 9456, 24 h; method in brief: as §1
# Candida dubliniensis [4] = assay: Antifungal activity against Candida dubliniensis 9456 after 48 hrs; details: Candida dubliniensis, 9456, 48 h; method in brief: as §1
# Candida dubliniensis [5] = assay: Antifungal activity against Candida dubliniensis 10031 after 24 hrs; details: Candida dubliniensis, 10031, 24 h; method in brief: as §1
# Candida dubliniensis [6] = assay: Antifungal activity against Candida dubliniensis 10031 after 48 hrs; details: Candida dubliniensis, 10031, 48 h; method in brief: as §1
# Candida dubliniensis [7] = assay: Antifungal activity against Candida dubliniensis 10032 after 24 hrs; details: Candida dubliniensis, 10032, 24 h; method in brief: as §1
# Candida dubliniensis [8] = assay: Antifungal activity against Candida dubliniensis 10032 after 48 hrs; details: Candida dubliniensis, 10032, 48 h; method in brief: as §1
# Candida dubliniensis [9] = assay: Antifungal activity against Candida dubliniensis 10033 after 24 hrs; details: Candida dubliniensis, 10033, 24 h; method in brief: as §1
# Candida dubliniensis [10] = assay: Antifungal activity against Candida dubliniensis 10033 after 48 hrs; details: Candida dubliniensis, 10033, 48 h; method in brief: as §1
# Candida dubliniensis [11] = assay: Antifungal activity against Candida dubliniensis 10034 after 24 hrs; details: Candida dubliniensis, 10034, 24 h; method in brief: as §1
# Candida dubliniensis [12] = assay: Antifungal activity against Candida dubliniensis 10034 after 48 hrs; details: Candida dubliniensis, 10034, 48 h; method in brief: as §1
# Candida dubliniensis [13] = assay: Antifungal activity against Candida dubliniensis 10035 after 24 hrs; details: Candida dubliniensis, 10035, 24 h; method in brief: as §1
# Candida dubliniensis [14] = assay: Antifungal activity against Candida dubliniensis 10035 after 48 hrs; details: Candida dubliniensis, 10035, 48 h; method in brief: as §1
# Candida dubliniensis [15] = assay: Antifungal activity against Candida dubliniensis 9453 by hemocytometry
# Method in brief: (§2)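 Minimal fungicidal concentration from the broth dilution test, defined as the lowest drug level giving ≥99.9% reduction in CFU/ml. Inocula were adjusted by hemocytometer.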
# Candida dubliniensis [16] = assay: Antifungal activity against Candida dubliniensis 9456 by hemocytometry; method in brief: as §2
# Candida dubliniensis [17] = assay: Antifungal activity against Candida dubliniensis 10031 by hemocytometry; method in brief: as §2
# Candida dubliniensis [18] = assay: Antifungal activity against Candida dubliniensis 10032 by hemocytometry; method in brief: as §2
# Candida dubliniensis [19] = assay: Antifungal activity against Candida dubliniensis 10033 by hemocytometry; method in brief: as §2
# Candida dubliniensis [20] = assay: Antifungal activity against Candida dubliniensis 10034 by hemocytometry; method in brief: as §2
# Candida dubliniensis [21] = assay: Antifungal activity against Candida dubliniensis FMR 10032 infected in immunosuppressed OF1 mouse assessed as fungal count in kidney at 1 mg/kg/day, iv […]
# Method in brief: (§3)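 Male OF1 mice, 10 per group, were immunosuppressed on infection day with cyclophosphamide 200 mg/kg i.p. plus 5-fluorouracil 150 mg/kg i.v., then challenged i.v. with 1.5 × 10^5 CFU. Drug was given at 1 mg/kg i.v. once daily for 5 days, starting 24 h after challenge. One day after treatment ended, kidney and spleen homogenates were plated in 10-fold dilutions on Sabouraud agar (35°C, 3 days) and mean log10 CFU was reported.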
# Candida dubliniensis [22] = assay: Antifungal activity against Candida dubliniensis 9453 assessed as compound concentration at which paradoxical growth of observed after 48 hrs
# Method in brief: (§4)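 Broth dilution susceptibility testing of yeasts per CLSI reference method M27-A3, with inocula adjusted by hemocytometer count. Wells were read at 24 and 48 h. The paradoxical growth range is the span of drug concentrations (μg/ml) over which growth reappeared above the inhibitory concentration. Where growth occurred across the entire concentration range (trailing), no range was determined.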
# Candida dubliniensis [23] = assay: Antifungal activity against Candida dubliniensis 9456 assessed as compound concentration at which paradoxical growth of observed after 48 hrs; method in brief: as §4
# Candida dubliniensis [24] = assay: Antifungal activity against Candida dubliniensis FMR 10034 infected in OF1 mouse assessed as fungal count in spleen at 1 mg/kg/day, iv […]
# Method in brief: (§5)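 Immunocompetent male OF1 mice, 10 per group, were challenged i.v. with 1.5 × 10^7 CFU. Drug was given i.v. once daily at 1 or 10 mg/kg for 3 days, starting 24 h post-challenge; controls were untreated. Mice were killed 1 day after the last dose. Kidneys and spleen were homogenized in saline, serial 10-fold dilutions were plated on Sabouraud agar at 35°C for 3 days, and mean log10 CFU was reported.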
# Candida dubliniensis [25] = assay: Antifungal activity against Candida dubliniensis 10033 assessed as compound concentration at which paradoxical growth of observed after 48 hrs; method in brief: as §4
# Candida dubliniensis [26] = assay: Antifungal activity against Candida dubliniensis 10034 assessed as compound concentration at which paradoxical growth of observed after 48 hrs
# Method in brief: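 In the same broth dilution (CLSI M27-A3) tests, read at 24 or 48 h, this is the range of drug concentrations over which paradoxical growth appeared. It was not set when growth occurred across the whole tested range (trailing).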
# Candida dubliniensis [27] = assay: Antifungal activity against Candida dubliniensis FMR 10032 infected in OF1 mouse assessed as fungal count in kidney at 10 mg/kg/day, iv […]; method in brief: as §5
# Candida dubliniensis [28] = assay: Antifungal activity against Candida dubliniensis FMR 10032 infected in OF1 mouse assessed as fungal count in kidney at 1 mg/kg/day, iv […]; method in brief: as §5
# Candida dubliniensis [29] = assay: Antifungal activity against Candida dubliniensis FMR 10032 infected in OF1 mouse assessed as fungal count in spleen at 10 mg/kg/day, iv […]; method in brief: as §5
# Candida dubliniensis [30] = assay: Antifungal activity against Candida dubliniensis FMR 10032 infected in OF1 mouse assessed as fungal count in spleen at 1 mg/kg/day, iv […]; method in brief: as §5
# Candida dubliniensis [31] = assay: Antifungal activity against Candida dubliniensis FMR 10034 infected in OF1 mouse assessed as fungal count in kidney at 10 mg/kg/day, iv […]; method in brief: as §5
# Candida dubliniensis [32] = assay: Antifungal activity against Candida dubliniensis FMR 10034 infected in OF1 mouse assessed as fungal count in kidney at 1 mg/kg/day, iv […]; method in brief: as §5
# Candida dubliniensis [33] = assay: Antifungal activity against Candida dubliniensis FMR 10034 infected in OF1 mouse assessed as fungal count in spleen at 10 mg/kg/day, iv […]; method in brief: as §5
# Candida dubliniensis [34] = assay: Antifungal activity against Candida dubliniensis FMR 10032 infected in immunosuppressed OF1 mouse assessed as fungal count in spleen at 1 mg/kg/day, iv […]; method in brief: as §3
# Candida dubliniensis [35] = assay: Antifungal activity against Candida dubliniensis FMR 10034 infected in immunosuppressed OF1 mouse assessed as fungal count in kidney at 1 mg/kg/day, iv […]; method in brief: as §3
# Candida dubliniensis [36] = assay: Antifungal activity against Candida dubliniensis FMR 10034 infected in immunosuppressed OF1 mouse assessed as fungal count in spleen at 1 mg/kg/day, iv […]; method in brief: as §3
structure (smiles),measurement,setting,value
"CCCCCOc1ccc(-c2ccc(-c3ccc(C(=O)N[C@H]4C[C@@H](O)[C@@H](O)NC(=O)[C@@H]5[C@@H](O)[C@@H](C)CN5C(=O)[C@H]([C@@H](C)O)NC(=O)[C@H]([C@H](O)[C@@H](O)c5ccc(O)cc5)NC(=O)[C@@H]5C[C@@H](O)CN5C(=O)[C@H]([C@@H](C)O)NC4=O)cc3)cc2)cc1 [ANIDULAFUNGIN] ({pTerphenylCO(4''-OnC5H11)}-[Orn(4R-OH,5R-OH)]T[Hyp][hTyr(3S-OH,4S-OH)]T[Pro(3S-OH,4S-Me)]; lactam 1-C)",MIC50,Candida dubliniensis [1],< 0.03 µg/mL
same,MIC50,Candida dubliniensis [2],< 0.03 µg/mL
same,MIC50,Candida dubliniensis [3],< 0.03 µg/mL
same,MIC50,Candida dubliniensis [4],< 0.03 µg/mL
same,MIC50,Candida dubliniensis [5],< 0.03 µg/mL
same,MIC50,Candida dubliniensis [6],< 0.03 µg/mL
same,MIC50,Candida dubliniensis [7],< 0.03 µg/mL
same,MIC50,Candida dubliniensis [8],< 0.03 µg/mL
same,MIC50,Candida dubliniensis [9],< 0.03 µg/mL
same,MIC50,Candida dubliniensis [10],0.06 µg/mL
same,MIC50,Candida dubliniensis [11],< 0.03 µg/mL
same,MIC50,Candida dubliniensis [12],< 0.03 µg/mL
same,MIC50,Candida dubliniensis [13],< 0.03 µg/mL
same,MIC50,Candida dubliniensis [14],< 0.03 µg/mL
same,MFC,Candida dubliniensis [15],> 16 µg/mL
same,MFC,Candida dubliniensis [16],> 16 µg/mL
same,MFC,Candida dubliniensis [17],> 16 µg/mL
same,MFC,Candida dubliniensis [18],2 µg/mL
same,MFC,Candida dubliniensis [19],2 µg/mL
same,MFC,Candida dubliniensis [20],> 16 µg/mL
same,log10cfu,Candida dubliniensis [21],5.75
same,Activity,Candida dubliniensis [22],4 µg/mL
same,Activity,Candida dubliniensis [23],8 µg/mL
same,log10cfu,Candida dubliniensis [24],4.54
same,Activity,Candida dubliniensis [25],4 µg/mL
same,Activity,Candida dubliniensis [26],4 µg/mL
same,log10cfu,Candida dubliniensis [27],2.95
same,log10cfu,Candida dubliniensis [28],5.65
same,log10cfu,Candida dubliniensis [29],2.64
same,log10cfu,Candida dubliniensis [30],4.21
same,log10cfu,Candida dubliniensis [31],4.63
same,log10cfu,Candida dubliniensis [32],6.33
same,log10cfu,Candida dubliniensis [33],4.25
same,log10cfu,Candida dubliniensis [34],2.62
same,log10cfu,Candida dubliniensis [35],5.94
same,log10cfu,Candida dubliniensis [36],2.96
